Source: ChEMBL document CHEMBL2046403, “Biochemical and pharmacological evaluation of 4-hydroxychromen-2-ones bearing polar C-3 substituents as anticoagulants” (Eur J Med Chem, 2012)
pIC50: −log10 of the molar value.

Key:
Rattus norvegicus [1] = assay: Hepatotoxicity in Wistar albino rat assessed as change in serum protein level at 0.5 mg/kg, ip measured after 24 hrs; assay type: toxicity, organism-based; design: dose 0.5 mg/kg, route intraperitoneal; conditions: in vivo
Plasma [2] = assay: Anticoagulant activity in Wistar albino rat plasma assessed as international normalized ratio at 0.5 mg/kg, ip; assay type: functional; conditions: route intraperitoneal
Procedure, shortened: (§1)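 Adult Wistar rats (2.5 months, 220–250 g), three per compound and control, were given a single i.p. dose of 0.1 or 0.5 mg/kg in ethanol solution and sacrificed 24 h later. […] Plasma prothrombin time was measured by Quick method and reported in seconds and as INR, from at least three measurements.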

Rattus norvegicus [3] = assay: Hepatotoxicity in Wistar albino rat assessed as change in serum iron level at 0.5 mg/kg, ip measured after 24 hrs; assay type: toxicity, organism-based; design: dose 0.5 mg/kg, route intraperitoneal; conditions: in vivo
Rattus norvegicus [4] = assay: Hepatotoxicity in Wistar albino rat assessed as change in serum ALP level at 0.5 mg/kg, ip measured after 24 hrs; assay type: toxicity, organism-based; design: dose 0.5 mg/kg, route intraperitoneal; conditions: in vivo
Plasma [5] = assay: Anticoagulant activity in Wistar albino rat plasma assessed as prothrombin time at 0.5 mg/kg, ip; assay type: functional; conditions: route intraperitoneal
Procedure, shortened: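 Adult Wistar rats (2.5 months, 220–250 g), three per compound and control, were given a single i.p. dose of 0.1 or 0.5 mg/kg in ethanol solution and sacrificed 24 h later. Plasma prothrombin time was measured by Quick method and reported in seconds and as INR, from at least three measurements.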

Rattus norvegicus [6] = assay: Hepatotoxicity in Wistar albino rat assessed as change in serum gamma-GT level at 0.5 mg/kg, ip measured after 24 hrs; assay type: toxicity, organism-based; design: dose 0.5 mg/kg, route intraperitoneal; conditions: in vivo
Plasma [7] = assay: Anticoagulant activity in Wistar albino rat plasma assessed as prothrombin time at 0.1 mg/kg, ip; assay type: functional; conditions: route intraperitoneal; procedure, shortened: as §1
Rattus norvegicus [8] = assay: Hepatotoxicity in Wistar albino rat assessed as change in serum albumin level at 0.5 mg/kg, ip measured after 24 hrs; assay type: toxicity, organism-based; design: dose 0.5 mg/kg, route intraperitoneal; conditions: in vivo
Plasma [9] = assay: Anticoagulant activity in Wistar albino rat plasma assessed as international normalized ratio at 0.1 mg/kg, ip; assay type: functional; conditions: route intraperitoneal; procedure, shortened: as §1
Plasma [10] = assay: Anticoagulant activity in Wistar albino rat plasma assessed as fibrin time; assay type: functional
Procedure, shortened: (§2)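 Adult albino Wistar rats (2.5 months old, 220–250 g), three per compound and control. […] Fibrin time and fibrinogen were determined on plasma. Fibrinogen was quantified by biuret method at 540 nm. At least three measurements, reported with standard deviation.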

Plasma [11] = assay: Anticoagulant activity in human plasma assessed as prothrombin time at 1 mg/ml; assay type: functional
Procedure, shortened: (§3)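 Frozen human plasma (blood type A+) was used. Compounds were prepared at 1 mg/mL in a vehicle of 96% EtOH, 0.9% NaCl, 20% glycerol and phosphate buffer pH 7. Prothrombin time was measured by Quick method and reported in seconds and as INR, with SD from at least three measurements.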

Plasma [12] = assay: Anticoagulant activity in human plasma assessed as international normalized ratio at 1 mg/ml; assay type: functional; procedure, shortened: as §3
Rattus norvegicus [13] = assay: Hepatotoxicity in Wistar albino rat assessed as change in serum AST level at 0.5 mg/kg, ip measured after 24 hrs; assay type: toxicity, organism-based; design: dose 0.5 mg/kg, route intraperitoneal; conditions: in vivo
Rattus norvegicus [14] = assay: Hepatotoxicity in Wistar albino rat assessed as change in serum bilirubin level at 0.5 mg/kg, ip measured after 24 hrs; assay type: toxicity, organism-based; design: dose 0.5 mg/kg, route intraperitoneal; conditions: in vivo
Plasma [15] = assay: Anticoagulant activity in Wistar albino rat plasma assessed as fibrinogen level; assay type: functional; procedure, shortened: as §2
Rattus norvegicus [16] = assay: Hepatotoxicity in Wistar albino rat assessed as change in serum ALT level at 0.5 mg/kg, ip measured after 24 hrs; assay type: toxicity, organism-based; design: dose 0.5 mg/kg, route intraperitoneal; conditions: in vivo
Rattus norvegicus [17] = assay: Anticoagulant activity in Wistar rats in vivo assessed as prothrombin time

SMILES	Activity (Rattus norvegicus [1])	Ratio (Plasma [2])	Activity (Rattus norvegicus [3])	Activity (Rattus norvegicus [4])	PT (Plasma [5])	Activity (Rattus norvegicus [6])	PT (Plasma [7])	Activity (Rattus norvegicus [8])	Ratio (Plasma [9])	Time (Plasma [10])	PT (Plasma [11])	Ratio (Plasma [12])	Activity (Rattus norvegicus [13])	Activity (Rattus norvegicus [14])	Activity (Plasma [15])	Activity (Rattus norvegicus [16])	pIC50 (Rattus norvegicus [17])
CC(=O)c1c(O)c2ccccc2oc1=O	63.8 g/L	0.9	26.1 µmol/L	200 U/L	9.5 s	3.8 U/L	9.1 s	31.9 g/L	0.9	44.9 s	14 s	1.25	160.5 U/L	1.7 µmol/L	2.5 g/L	34.8 U/L	2.77
COC(=O)/C(C(=O)O)=C(\C)c1c(O)c2ccccc2oc1=O	62.8 g/L	0.48	19.4 µmol/L	215 U/L	8.7 s	4.4 U/L	5.7 s	35.8 g/L	0.37	19.4 s	20 s	1.9	218.4 U/L	1.8 µmol/L	3.2 g/L	51.8 U/L	2.50
CC(=O)C(C(C)=O)=C(C)c1c(O)c2ccccc2oc1=O	66.5 g/L	0.72	32.4 µmol/L	223 U/L	9.6 s	4.4 U/L	8.6 s	40.6 g/L	0.69	24.6 s	17 s	1.55	201.4 U/L	1.5 µmol/L	2.47 g/L	56.4 U/L	2.86
CCN(CC)c1nc(-c2c(O)c3ccccc3oc2=O)cs1	63.2 g/L	0.67	25 µmol/L	192 U/L	10 s	4.4 U/L	8 s	36.7 g/L	0.64	44.9 s	18.5 s	1.75	254.8 U/L	2 µmol/L	1.4 g/L	64.7 U/L	3.03
Cc1ccccc1Nc1nc(-c2c(O)c3ccccc3oc2=O)cs1	69.2 g/L	0.68	29.2 µmol/L	318 U/L	8.1 s	3.6 U/L	8.1 s	36.3 g/L	0.68	28.7 s	18.1 s	1.7	263.4 U/L	1.8 µmol/L	2.1 g/L	59.5 U/L	2.27
O=C(O)CCCCNc1nc(-c2c(O)c3ccccc3oc2=O)cs1	71.5 g/L	0.67	27.4 µmol/L	246 U/L	10 s	3.5 U/L	8 s	35.4 g/L	0.64	23.9 s	22 s	2.1	231.5 U/L	1.2 µmol/L	2.5 g/L	52.6 U/L	3.03
